Experimental findings from the EternaBench riboswitch data are described below.

This data set deals with MS2 coat protein. Put plainly: apparent Kd, MS2 coat protein; higher = weaker binding; RNA-MaP array; FMN 200 µM where present. A digest of the protocol:
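Designs on Illumina sequencing-chip clusters, transcribed by stalled E. coli RNA polymerase, were exposed to SNAP-549-labelled MS2 coat protein in doubling steps from 0.7 or 1.5 nM up to 3 µM, without and then with constant ligand. The buffer held 100 mM Tris-HCl pH 7.5, 80 mM KCl, 4 mM MgCl2, BSA, DTT, yeast tRNA and Tween-20. Apparent Kd values are medians of filtered per-cluster binding-curve fits to green signal normalised to red-channel RNA signal and control-cluster median Fmax.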

[1] abbreviates: designed as: ON switch for flavin mononucleotide, no ligand.
Where [2] appears, read: ligand present: flavin mononucleotide, designed as: ON switch for flavin mononucleotide.
Where [3] appears, read: designed as: OFF switch for flavin mononucleotide, no ligand.
Where [4] appears, read: ligand present: flavin mononucleotide, designed as: OFF switch for flavin mononucleotide.

“GAGUUUACGUUUGACACUUAGCGAGAGGAUAUGGAAAACAAGACAUGAGGAUCACCCAUGUACUAUCAGAAGGCUCGAGUACGA”: the “apparent Kd” value under setting [1] was found to be 8.92 nM and the “apparent Kd” value under setting [2] was found to be 5.69 nM.
As for “CCAUGGAAUGUAGGAUAUGACUGACAAAGUCAGUUAGAAGGACAUGAGGAUCACCCAUGUAGGAAACAACCACAUAAACCAUGG”, the “apparent Kd” value turned out to be 7.62 nM under setting [3] and 6.97 nM under setting [4].
On to “ACCUCACAUGAGGAUCACCCAUGUCAGGAUAUCUAUUAUUGCAGCGUUCCCGUCGCUGAGAGAAGGGACAUUAA”, for which the “apparent Kd” value was 14 nM under setting [3] and 16.8 nM under setting [4].
For “ACGUAUCUAGGAUAUACGCUGGGUACUAUUCUCAAGUCAAGACAUGAGGAUCACCCAUGUAGAAGGAGAAGCAA”, the “apparent Kd” value worked out at 41 nM under setting [3] and 98.4 nM under setting [4].
For “AAUAUGAGCUGGUAUAAAUCCGAAACAUGAGGAUCACCCAUGUAGGAUAUCAGCACGAUAAGUGCUGAGAAGGACAUCCAGCUC”, the “apparent Kd” value worked out at 15.2 nM under setting [3] and 16.2 nM under setting [4].
As to “AGUCUGCUAGGAUAUACAUGAGGAUCACCCAUGUCUAUCAAUAGACUAUUAACCUGGUGUAGAAGGAGCUUGUA”, the “apparent Kd” value is, setting by setting: under setting [3], 11.2 nM; under setting [4], 14.4 nM.
On to “UUAUGUGUUGUAGGAUAUCAUUAGAUUUGUAAUUUAAUUGUAAUUUACAUAUGAGAAGGACAUUUACAUGAGGAUCACCCAUGU”, for which the “apparent Kd” value by setting is: under setting [3], 12.5 nM; under setting [4], 9.6 nM.
In the case of “AGAAACUACGAGAAGGACAUGUGGUCCUUCAGUAACAUGAGGAUCACCCAUGUAGGAUAUCGUAGUUUCAGGAUCGUGAGAUCA”, the “apparent Kd” value amounted to 150 nM under setting [3] and 19.1 nM under setting [4].
On to “GAAAAGGUAGGAUAUACGAAAAAAAAGGGUAGAAAAAAAGCACAUGAGGAUCACCCAUGUAGAAGGACCAAAAG”, for which the “apparent Kd” value came to 36.7 nM under setting [3] and 132 nM under setting [4].
Take “CCGAUUAGCACAGGAUAUGGGAACUCGUAAUUCCCAGAAGGGUGAGCCAAUACAUGAGGAUCACCCAUGUGCGGUAGGUCGGGA”: the “apparent Kd” value amounted to 40.5 nM under setting [1] and 51 nM under setting [2].
With “GUACCUUAUGAGAAGGCGAUCAUAAAACAUGAUCGAGGAUAUCAUGAAAACAUGAGGAUCACCCAUGUAUGGGUAUUAUGGUAC”, the “apparent Kd” value was 37.3 nM under setting [1] and 16.7 nM under setting [2].
As for “CUGGUGUUAGGAUAUUCGAGGCUGCCUCGGAGACGAGGGUAGGAGAAGGGACAUGAGGAUCACCCAUGUGCUCC”, the “apparent Kd” value runs as follows: under setting [3], 34.4 nM; under setting [4], 37.6 nM.
“CAGUCUACAGGAUAUACAUGAGGAUCACCCAUGUGUAUCAACCUUCUGUGAUCCUCAUGUAGAAGGGUAGACUG”: the “apparent Kd” value by setting is: under setting [3], 13.5 nM; under setting [4], 10.9 nM.
In the case of “GCGUUAGUAUCACAUGUAUUACAUGAGGAUCACCCAUGUUACUAGGAUAUGUAUUAGAAUUAUCAACAGAAGGAGUAAUAACGC”, the “apparent Kd” value came to 12.6 nM under setting [3] and 20.3 nM under setting [4].
Take “CAUGUCCUCACAGGAUAUGCACCACUUUGUGGUGCAGAAGGGUGGAAACAUGAGGAUCACCCAUGUGGACAUGAUAUAUUUAAG”: the “apparent Kd” value reads like this: under setting [1], 142 nM; under setting [2], 24.8 nM.
With “AAAUUUAACGAAGGAUAUGGUUACAUGAGGAUCACCCAUGUAUAUUUUGUGAUCUUGUUAAAGUACCAGAAGGUCGUAUACAUA”, the “apparent Kd” value by setting is: under setting [3], 173 nM; under setting [4], 400 nM.
Take “AAUUUUUAACAGAAGGCGUUUAUAUUUAAGUUACGAGGAUAUGUAUAACAUGAGGAUCACCCAUGUAACAUGGAUAUUUAAUAA”: the “apparent Kd” value was found to be 10.3 nM under setting [1] and 8.49 nM under setting [2].
For “UGUAUGGACAGAGGAUAUACGUGCUAGAGAUACUAGCUAAUAAUCCUUACAUGAGGAUCACCCAUGUAGAAGGCUGUCCAUACU”, the “apparent Kd” value under setting [3] turned out to be 20.5 nM and the “apparent Kd” value under setting [4] stood at 45.6 nM.
On to “GUCGUGUGAGGAUAUGGAUAGACGCAGUGACAGUCAGCGACCUAGAAGGCACAUGAGGAUCACCCAUGUAUGUG”, for which the “apparent Kd” value is 47.2 nM under setting [3] and 100 nM under setting [4].
For the sequence “GGGCCGAUAGGAUAUACAUGAGGAUCACCCAUGUAUGCUUAGAAGCGGCAAUCCUUAUGUAGAAGGGUCAGGCU”, the “apparent Kd” value reads like this: under setting [3], 37.1 nM; under setting [4], 33.4 nM.
As to “AUUAUUUAUAGUUAUUGGUAAUUGACAGAAGGUGAAAGUGUCACAUGAGGAUCACCCAUGUUCUUCAAGGAUAUGUUGGUAUAC”, the “apparent Kd” value by setting is: under setting [1], 88.3 nM; under setting [2], 14 nM.
Regarding “CAGCGAUAGCUGAAUGGUACAUGGGAGGAUAUGGGUUACAUGAGGAUCACCCAUGUUAAAUAAUACUAGAAGGCCCAUGUACCU”, the “apparent Kd” value worked out at 16.5 nM under setting [1] and 4.55 nM under setting [2].
In the case of “AGCUGUGGCCGAGGAUAUCUAUCCAAAAUAACCGAAAUAUAAUCGGACAUGAGGAUCACCCAUGUAGAGAAGGCGGUCUCAGCA”, the “apparent Kd” value by setting is: under setting [3], 24.3 nM; under setting [4], 37 nM.
Consider “GUCAGCUCGUGAGGAUAUACAUGUGCUGGAGACAGCACUAUUGUGUUCACAUGAGGAUCACCCAUGUAGAAGGCACGAGCUGAU”, for which the “apparent Kd” value by setting is: under setting [3], 18.3 nM; under setting [4], 85.5 nM.
With “ACAAAUGGAGGAUAUACAUGAGGAUCACCCAUGUAUAUCCUACAUAUGUGAUUUUUAUGUAGAAGGCCAUUUGA”, the “apparent Kd” value is 12.8 nM under setting [3] and 13.4 nM under setting [4].
Take “AGUACUACAGGAUAUACGAGGGAGGUCCACGUGAACCUUUUACAUGAGGAUCACCCAUGUAGAAGGGUAGUACA”: the “apparent Kd” value under setting [3] was determined as 68.3 nM and the “apparent Kd” value under setting [4] was 16.5 nM.
Regarding “UAUAUUUAUGUAGGAUAUGGUAUAUAAAAUAUACCAGAAGGACAUGAGGAUCACCCAUGUAUGAAAUUCCAUAAUUACCGUGUA”, the “apparent Kd” value by setting is: under setting [3], 9.98 nM; under setting [4], 11.3 nM.
Regarding “GCAUGCGUUCGAGGAUAUCGGUGAGAAACGGAACGAGAAGGCGAUCGAAUGUCUCAUCUUAUGAACAUGAGGAUCACCCAUGUA”, the “apparent Kd” value runs as follows: under setting [1], 299 nM; under setting [2], 83.2 nM.
Consider “GGCUACGUUUCGUAGCAGUGUCAUCGAGAAGGCCCUGACAUGAGGAUCACCCAUGUUGUUACAUGGGAGGAUAUCGAUGAUACU”, for which the “apparent Kd” value reads like this: under setting [1], 13.3 nM; under setting [2], 5.12 nM.
With “AAGAAGUCAGGAUAUGCAUGGCGGGACUUGCGUCGUGGCGUGCAGAAGGGACAUGAGGAUCACCCAUGUGGAGA”, the “apparent Kd” value by setting is: under setting [3], 124 nM; under setting [4], 249 nM.
Turning to “GUACAUGAGCAGAAGGGCAUUUAAUUAGAUUUUUAUGUUGAUCAGAAAUGCAGGAUAUGUUAAACAUGAGGAUCACCCAUGUAC”, the “apparent Kd” value runs as follows: under setting [1], 218 nM; under setting [2], 24.1 nM.
For the sequence “AACAAACAUGAGGAUCACCCAUGUCAGGAUAUGGCGGCUAGUGUGCCACCGUACACUACCAGAAGGGACUGGGU”, the “apparent Kd” value by setting is: under setting [3], 212 nM; under setting [4], 151 nM.
In the case of “GGCUACGUUUCGUAGCAGCUAGGUGAGGAUAUUCAAUUUUUCACAUGAGGAUCACCCAUGUAUGUGAAGAAGGCGCCUAGAAAC”, the “apparent Kd” value was 11.2 nM under setting [1] and 5.14 nM under setting [2].
“GAGAGCCGAGGAUAUACAUGAGGAUCACCCAUGUAAAAAAAAAAAAAAAAAAAAUCAUGUAGAAGGCGGCUUUC”: the “apparent Kd” value was 122 nM under setting [3] and 89.8 nM under setting [4].
On to “AAGCGAGGGACAGGAUAUGCGGCGGAACUCGCCGCAGAAGGGUCGACAUGAGGAUCACCCAUGUCCUUACGCUCCAAGUAGAGG”, for which the “apparent Kd” value turned out to be 181 nM under setting [1] and 451 nM under setting [2].
As for “AACUGACAUGAGGAUCACCCAUGUCAGGAUAUGACUUGAUAGAAAAAAAAAUAUCAUGUCAGAAGGGACAUGAA”, the “apparent Kd” value reads like this: under setting [3], 16.4 nM; under setting [4], 13.5 nM.
Take “CGCAAUAUACAGAAGGAGUUAUUUAGAGGAUUACUAGGAUAUGUUCACAUGAGGAUCACCCAUGUCAUAUUGGGAUUUAUUGCG”: the “apparent Kd” value reads like this: under setting [3], 10 nM; under setting [4], 10.3 nM.
In the case of “AAUUUACAUGAGGAUCACCCAUGUGAGGAUAUAUAUACAUGCUUGUUAUUGCGUGUGUGUAGAAGGCGCGUGAU”, the “apparent Kd” value was 64.7 nM under setting [3] and 115 nM under setting [4].
In the case of “AACUUGCGCACAGGAUAUCCACGGAGCGGACGUGGAGAAGGGUGACAUGAGGAUCACCCAUGUACGUAAGUCUAGAUCACUUCC”, the “apparent Kd” value reads like this: under setting [1], 198 nM; under setting [2], 19.1 nM.
As to “UUAAUUUGUCAAGGAUAUGUAAUAUAGAUUAGAAAACAUGAGGAUCACCCAUGUAUAUGGUGGGAACAGAAGGUGAAUGGUUUA”, the “apparent Kd” value runs as follows: under setting [3], 189 nM; under setting [4], 160 nM.
Regarding “CCUCUGUAAGGAUAUACGGAGACCACUGGAAUCAGUGGAAAGUAGAAGGUACAUGAGGAUCACCCAUGUGAGAA”, the “apparent Kd” value runs as follows: under setting [3], 86.6 nM; under setting [4], 151 nM.
For “UUGUUGUGAGGAUAUCCAAUAUAUGACAUGAGGAUCACCCAUGUUUCCACUCGUACCUCCGGAGAAGGCACUUGGU”, the “apparent Kd” value by setting is: under setting [3], 35.5 nM; under setting [4], 29.1 nM.
Turning to “GGCUCGCAGCUAGGAUAUGGGCGGUCACAUGAGGAUCACCCAUGUCAACAUCAAAACCAGAUUAACCAGAAGGAGCUGCGGGUU”, the “apparent Kd” value is, setting by setting: under setting [1], 33.5 nM; under setting [2], 739 nM.
In the case of “GGCUGCGAUGUGAAGGAUAUCCGCGUCUGGACAUGAGGAUCACCCAUGUAUGCUUGGAUCAUGCCGGAGAAGGUCACGAAUGAUU”, the “apparent Kd” value is, setting by setting: under setting [1], 38 nM; under setting [2], 16.6 nM.
For “AGAUUAUGAGGAUAUCGAGUUUAGUACAUGAGGAUCACCCAUGUUAUCCAGGUCUCGUUUCGAGAAGGCAUGAUUC”, the “apparent Kd” value turned out to be 33.5 nM under setting [3] and 30.9 nM under setting [4].
Take “CGCACUUAUAGAGGAUAUGUUGUACAUGAGGAUCACCCAUGUGUUUUUGUAUCAAUAUUAGUGAAACAGAAGGCUAUUUGUGCG”: the “apparent Kd” value is, setting by setting: under setting [3], 5.76 nM; under setting [4], 4.96 nM.
For “UAGAUGGGAGGAUAUACAUAGAUACAGAUUCGUGUAGUGCUACAUGAGGAUCACCCAUGUAGAAGGCCCGUCUU”, the “apparent Kd” value is 16.2 nM under setting [3] and 71.9 nM under setting [4].
On to “GCAUAUCAGGGAGGAUAUGACAUGAGGAUCACCCAUGUAAUUAUGGCUCUGUCAGAAGGCCCAUCGUCACUAUAGUGACGAGAC”, for which the “apparent Kd” value reads like this: under setting [3], 370 nM; under setting [4], 139 nM.

The apparent Kd is the concentration giving half-maximal binding under the conditions of the assay.
